Active and inactive are the calls of the source.
Legend:
[1] = tested on: Rattus norvegicus; experiment: Effect on nociception of the contralateral paw in rat model of sodium iodoacetate-induced osteoarthritis paw withdrawal threshold in early phase at 20 ug administered as intrathecal injection measured up to 45 mins by Von Frey test (reference value: 44 +/- 2.4 g); assay type: organism-based; settings: in vivo, icv_or_intrathecal, 0.75 h
[2] = tested on: Rattus norvegicus; experiment: Effect on nociception of the contralateral paw in rat model of sodium iodoacetate-induced osteoarthritis paw withdrawal threshold in late phase at 20 ug administered as intrathecal injection measured after 60 to 90 mins by Von Frey test (reference value: 43 +/- 3.4 g); assay type: organism-based; settings: in vivo, icv_or_intrathecal
[3] = tested on: Rattus norvegicus; experiment: Antiallodynic activity in sodium iodoacetate-induced rat model of osteoarthritis assessed as reduction in maximum effect in late phase at 20 ug administered as intrathecal injection measured up to 60 to 90 mins by Von Frey test; assay type: functional, organism-based
[4] = tested on: Rattus norvegicus; experiment: Antiallodynic activity in sodium iodoacetate-induced rat model of osteoarthritis assessed as increase in maximum effect in early phase at 20 ug administered as intrathecal injection measured up to 45 mins by Von Frey test; assay type: functional, organism-based
[5] = biological target: T1, Cannabinoid receptor 2 (Rattus norvegicus) (UniProt Q9QZN9); experiment: Displacement of [3H]JWH-018 from CB2R in Wistar rat brain membranes at 10 uM after 60 mins by liquid scintillation analysis relative to control; assay type: cell membranes
T1 sequence (whole entry): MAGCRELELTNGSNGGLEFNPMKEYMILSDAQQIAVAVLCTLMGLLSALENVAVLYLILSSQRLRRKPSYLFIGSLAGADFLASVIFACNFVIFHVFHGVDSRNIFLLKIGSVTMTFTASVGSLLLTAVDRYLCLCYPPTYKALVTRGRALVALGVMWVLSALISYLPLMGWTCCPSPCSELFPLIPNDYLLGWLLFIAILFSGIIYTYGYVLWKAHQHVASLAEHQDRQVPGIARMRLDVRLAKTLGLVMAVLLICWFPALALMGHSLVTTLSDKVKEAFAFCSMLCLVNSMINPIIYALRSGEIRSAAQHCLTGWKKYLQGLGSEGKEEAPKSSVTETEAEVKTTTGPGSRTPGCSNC
Procedure, shortened: (§1)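 Whole rat brain membranes (cerebellum removed; 0.3–0.5 mg/mL protein) in 50 mM Tris-HCl pH 7.4 with 2.5 mM EGTA, 5 mM MgCl2 and 0.5 mg/mL fatty-acid-free BSA, 30 °C. Kinetics used 0.6 nM [3H]JWH-018: association over 0–90 min, dissociation started with 10 µM JWH-018 after 60 min. Saturation over 0.5–35 nM. Competitors at 10^-11–10^-5 M, 60 min. Nonspecific binding with 10 µM JWH-018. Filtration onto PEI-soaked GF/B filters; n≥3.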

[6] = biological target: T2, Cannabinoid receptor (Rattus norvegicus) (UniProt Q9QZN9+P20272); experiment: Antagonist activity at CB1R/CB2R in Wistar rat brain membranes at 10 uM in presence of JWH-018 after 60 mins by [35S]-GTPgammaS binding assay relative to control; assay type: functional, cell membranes
Procedure, shortened: (§2)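 Rat brain membranes (30 µg protein/tube) incubated 60 min at 30 °C with 0.05 nM [35S]GTPγS and ligand at 10^-10–10^-5 M. Buffer: 50 mM Tris-HCl pH 7.4 with 30 µM GDP, 100 mM NaCl, 3 mM MgCl2, 1 mM EGTA. […] Nonspecific binding taken with 10 µM GTPγS; basal set as 100%. Filtration and scintillation counting; n≥3.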

[7] = biological target: T3, Cannabinoid receptor (Rattus norvegicus, UniProt Q9QZN9+P20272); experiment: Displacement of [3H]JWH-018 from CB1R/CB2R in Wistar rat brain membranes after 60 mins by liquid scintillation analysis; assay type: cell membranes
[8] = biological target: T3, Cannabinoid receptor; assay type: cell membranes, Wistar, Brain, Membranes
[9] = Agonist activity at MOR/CB1R/CB2R receptor in Wistar rat brain membranes after 60 mins by [35S]-GTPgammaS binding assay; assay type: cell membranes
[10] = tested on: Rattus norvegicus; experiment: Antiallodynic activity in sodium iodoacetate-induced rat model of osteoarthritis assessed as increase in maximum effect in early phase at 7 ug administered as intrathecal injection measured up to 45 mins by Von Frey test; assay type: functional, organism-based
[11] = tested on: Rattus norvegicus; experiment: Effect on nociception of the contralateral paw in rat model of sodium iodoacetate-induced osteoarthritis assessed as paw withdrawal threshold in late phase at 7 ug administered as intrathecal injection measured after 60 to 90 mins by Von Frey test (reference value: 43 +/- 3.4 g); assay type: ADME, organism-based; settings: in vivo, icv_or_intrathecal
[12] = biological target: Kappa-type opioid receptor (Cavia porcellus, UniProt P41144); assay type: cell membranes, Brain, Membranes
[13] = organism: Rattus norvegicus; settings: Wistar, Brain, Membranes, at 10 µM
[14] = tested on: Rattus norvegicus; experiment: Effect on nociception of the contralateral paw in rat model of sodium iodoacetate-induced osteoarthritis assessed as paw withdrawal threshold in early phase at 7 ug administered as intrathecal injection measured up to 45 mins by Von Frey test (reference value: 44 +/- 2.4 g); assay type: ADME, organism-based; settings: in vivo, icv_or_intrathecal, 0.75 h
[15] = biological target: T4, Mu-type opioid receptor (Rattus norvegicus, UniProt P33535); experiment: Displacement of [3H]DAMGO from MOR in Wistar rat brain membranes after 60 mins by liquid scintillation analysis; assay type: cell membranes
[16] = biological target: T4, Mu-type opioid receptor; experiment: Agonist activity at MOR in Wistar rat brain membranes after 60 mins by [35S]-GTPgammaS binding assay; assay type: functional, cell membranes
[17] = biological target: T2, Cannabinoid receptor (Rattus norvegicus); experiment: (§3) Displacement of [3H]JWH-018 from CB1R/CB2R in Wistar rat brain membranes assessed as dissociation rate constant at 10 uM by liquid scintillation analysis; assay type: cell membranes; procedure, shortened: as §1
[18] = biological target: T3, Cannabinoid receptor; experiment: as §3; assay type: cell membranes; procedure, shortened: as §1
[19] = biological target: T2, Cannabinoid receptor (Rattus norvegicus); experiment: Displacement of [3H]JWH-018 from CB1R/CB2R in Wistar rat brain membranes at 10 uM by liquid scintillation analysis relative to control; assay type: cell membranes; procedure, shortened: as §1
[20] = biological target: T2, Cannabinoid receptor (Rattus norvegicus); experiment: Displacement of [3H]JWH-018 from CB1R/CB2R in Wistar rat brain membranes assessed as specific binding at 10 uM up to 90 mins by liquid scintillation analysis relative to control; assay type: cell membranes; procedure, shortened: as §1
[21] = biological target: T2, Cannabinoid receptor (Rattus norvegicus); experiment: Displacement of [3H]JWH-018 from CB1R/CB2R in Wistar rat brain membranes assessed as maximum efficacy at 10 uM by liquid scintillation analysis; assay type: cell membranes; procedure, shortened: as §1
[22] = biological target: T2, Cannabinoid receptor (Rattus norvegicus); experiment: Displacement of [3H]JWH-018 from CB1R/CB2R in Wistar rat brain membranes assessed as pseudo-first order rate constant at 10 uM up to 90 mins by liquid scintillation analysis; assay type: cell membranes; procedure, shortened: as §1
[23] = biological target: T3, Cannabinoid receptor; experiment: Displacement of [3H]JWH-018 from CB1R/CB2R in Wistar rat brain membranes assessed as dissociation constant by liquid scintillation analysis; assay type: cell membranes; procedure, shortened: as §1
[24] = biological target: T2, Cannabinoid receptor (Rattus norvegicus); experiment: Agonist activity at CB1R/CB2R in Wistar rat brain membranes after 60 mins by [35S]-GTPgammaS binding assay relative to control; assay type: functional, cell membranes; procedure, shortened: as §2
[25] = biological target: T3, Cannabinoid receptor; experiment: Agonist activity at CB1R/CB2R in Wistar rat brain membranes after 60 mins by [35S]-GTPgammaS binding assay; assay type: functional, cell membranes; procedure, shortened: as §2
[26] = biological target: Delta-type opioid receptor (Rattus norvegicus, UniProt P33533); experiment: Displacement of [3H]Ile5,6-deltorphin-2 from DOR in Wistar rat brain membranes after 60 mins by liquid scintillation analysis; assay type: cell membranes
[27] = organism: Rattus norvegicus; experiment: Agonist activity at MOR/CB1R/CB2R in Wistar rat brain membranes at 10 uM in presence of naloxone,rimonabant and AM630 after 60 mins by [35S]-GTPgammaS binding assay relative to control; assay type: cell membranes; procedure, shortened: as §2
[28] = biological target: Cannabinoid receptor 1 (Rattus norvegicus) (UniProt P20272); experiment: Agonist activity at CB1R in Wistar rat brain membranes at 10 uM in presence of rimonabant after 60 mins by [35S]-GTPgammaS binding assay relative to control; assay type: functional, cell membranes; procedure, shortened: as §2
[29] = biological target: T1, Cannabinoid receptor 2 (Rattus norvegicus); experiment: Agonist activity at CB2R in Wistar rat brain membranes at 10 uM in presence of AM630 after 60 mins by [35S]-GTPgammaS binding assay relative to control; assay type: functional, cell membranes; procedure, shortened: as §2
[30] = tested on: Mus musculus; experiment: Antinociceptive activity in CD-1 mouse assessed as increase in thermal latency at 10 mg/kg, iv after 15 to 120 mins by hot plate technique; assay type: functional, organism-based
Procedure, shortened: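 Male CD-1 mice (25 g) given 10 mg/kg i.v. in 10 mL/kg; vehicle saline with 5% DMSO. Hot plate held at 55.0 °C. Latency to paw lick or jump, cut-off 60 s, read at 15–120 min. Baseline is the mean of three pre-test readings. Data given as %MPE; n=6/group.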

[31] = biological target: T5, Cannabinoid receptor 2 (Rattus norvegicus, UniProt Q9QZN9); experiment: Agonist activity at CB2R in Wistar rat brain membranes in presence of AM630 after 60 mins by [35S]-GTPgammaS binding assay; assay type: functional, cell membranes; procedure, shortened: as §2
T5 sequence (Q9QZN9 whole entry): T1 sequence (whole entry)

[32] = biological target: Cannabinoid receptor 1 (Rattus norvegicus, UniProt P20272); experiment: Agonist activity at CB1R in Wistar rat brain membranes in presence of rimonabant after 60 mins by [35S]-GTPgammaS binding assay; assay type: functional, cell membranes; procedure, shortened: as §2
[33] = organism: Rattus norvegicus; experiment: Agonist activity at MOR/CB1R/CB2R in Wistar rat brain membranes after 60 mins by [35S]-GTPgammaS binding assay relative to control; assay type: cell membranes; procedure, shortened: as §2
[34] = biological target: T4, Mu-type opioid receptor; experiment: Agonist activity at MOR in Wistar rat brain membranes in presence of naloxone after 60 mins by [35S]-GTPgammaS binding assay; assay type: functional, cell membranes
Procedure, shortened: (§4)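 Rat brain membranes (30 µg protein/tube) incubated 60 min at 30 °C with 0.05 nM [35S]GTPγS and ligand at 10^-10–10^-5 M. Buffer: 50 mM Tris-HCl pH 7.4 with 30 µM GDP, 100 mM NaCl, 3 mM MgCl2, 1 mM EGTA. Nonspecific binding taken with 10 µM GTPγS; basal set as 100%. Filtration and scintillation counting; n≥3.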

[35] = biological target: Mu-type opioid receptor (Rattus norvegicus) (UniProt P33535); experiment: Agonist activity at MOR in Wistar rat brain membranes at 10 uM in presence of naloxone after 60 mins by [35S]-GTPgammaS binding assay relative to control; assay type: functional, cell membranes; procedure, shortened: as §4
Sequence of Mu-type opioid receptor (Rattus norvegicus) (P33535 whole entry): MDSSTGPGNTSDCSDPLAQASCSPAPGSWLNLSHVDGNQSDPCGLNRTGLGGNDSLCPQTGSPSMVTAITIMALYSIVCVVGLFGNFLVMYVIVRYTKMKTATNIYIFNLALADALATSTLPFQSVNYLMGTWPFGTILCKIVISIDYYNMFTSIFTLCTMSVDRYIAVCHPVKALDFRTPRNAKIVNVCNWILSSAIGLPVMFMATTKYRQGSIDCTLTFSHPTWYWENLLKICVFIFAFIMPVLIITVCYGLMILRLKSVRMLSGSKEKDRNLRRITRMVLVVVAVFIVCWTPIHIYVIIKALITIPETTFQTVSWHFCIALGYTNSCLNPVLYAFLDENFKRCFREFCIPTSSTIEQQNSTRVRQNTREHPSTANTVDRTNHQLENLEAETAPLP

Sequence of Delta-type opioid receptor (P33533 whole entry): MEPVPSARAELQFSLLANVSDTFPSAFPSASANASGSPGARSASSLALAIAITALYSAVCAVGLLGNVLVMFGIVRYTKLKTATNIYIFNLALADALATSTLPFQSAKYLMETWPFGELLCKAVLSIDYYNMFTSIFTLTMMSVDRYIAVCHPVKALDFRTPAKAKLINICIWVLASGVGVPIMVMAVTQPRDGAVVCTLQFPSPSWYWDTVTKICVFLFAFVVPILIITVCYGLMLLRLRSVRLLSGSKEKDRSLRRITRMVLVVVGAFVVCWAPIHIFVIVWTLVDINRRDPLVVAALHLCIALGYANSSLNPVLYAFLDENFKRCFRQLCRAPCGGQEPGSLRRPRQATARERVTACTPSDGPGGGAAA
Sequence of Kappa-type opioid receptor (P41144 whole entry): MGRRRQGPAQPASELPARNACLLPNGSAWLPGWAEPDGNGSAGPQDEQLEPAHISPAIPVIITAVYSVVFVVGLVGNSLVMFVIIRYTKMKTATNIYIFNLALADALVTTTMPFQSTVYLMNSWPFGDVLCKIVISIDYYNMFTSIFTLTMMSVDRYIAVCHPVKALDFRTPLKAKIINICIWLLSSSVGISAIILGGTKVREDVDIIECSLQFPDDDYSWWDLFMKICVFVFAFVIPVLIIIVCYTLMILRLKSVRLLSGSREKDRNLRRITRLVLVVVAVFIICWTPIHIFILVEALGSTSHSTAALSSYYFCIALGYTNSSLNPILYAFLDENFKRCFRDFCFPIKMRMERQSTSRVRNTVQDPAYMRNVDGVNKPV
T2 sequence (P20272 whole entry, looked up, one chain of several): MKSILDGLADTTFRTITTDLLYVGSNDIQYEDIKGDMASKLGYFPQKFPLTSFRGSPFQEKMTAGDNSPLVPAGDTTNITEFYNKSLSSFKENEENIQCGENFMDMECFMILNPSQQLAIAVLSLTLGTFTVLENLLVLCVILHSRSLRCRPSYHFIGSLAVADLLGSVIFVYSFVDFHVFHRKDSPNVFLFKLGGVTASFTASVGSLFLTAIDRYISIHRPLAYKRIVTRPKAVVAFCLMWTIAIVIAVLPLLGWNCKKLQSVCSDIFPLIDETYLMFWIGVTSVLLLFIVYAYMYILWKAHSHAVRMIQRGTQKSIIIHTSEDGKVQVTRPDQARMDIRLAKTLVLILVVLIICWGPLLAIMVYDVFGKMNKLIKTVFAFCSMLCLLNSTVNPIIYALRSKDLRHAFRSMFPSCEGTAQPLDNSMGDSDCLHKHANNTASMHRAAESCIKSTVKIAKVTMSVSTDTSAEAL
T4 sequence (P33535 whole entry): as the sequence (P33535 whole entry) above
Sequence of Cannabinoid receptor 1 (P20272 whole entry): as the sequence (P20272 whole entry, looked up, one chain of several) above
Sequence of Cannabinoid receptor 1 (Rattus norvegicus) (P20272 whole entry): as the sequence (P20272 whole entry, looked up, one chain of several) above

Row | Structure (SMILES) | Activity [1] [g] | Activity [2] [g] | Activity [4] | Ki [7] [nM] | Ki [8] [nM] | EC50 [9] [nM] | Ki [12] [nM] | Emax [13] [%] | Ki [15] [nM] | Ki [26] [nM] | Emax [27] [%] | Emax [28] [%] | Emax [29] [%] | Activity [30] | EC50 [31] [nM] | EC50 [32] [nM] | Emax [33] [%] | other results
1 | COc1ccc2c3c1O[C@H]1C(=O)CC[C@@]4(O)[C@@H](C2)N(C)CC[C@]314 [OXYCODONE] | 43 | 40 | Active |  |  |  |  |  |  |  |  |  |  |  |  |  |  | Activity [3]: Active
2 | COc1ccc(C(=O)c2c(C)n(CCN3CCOCC3)c3cc(I)ccc23)cc1 |  |  |  | 27 |  |  |  |  |  |  |  |  |  |  |  |  |  | Activity [5]: 70%; Emax [6]: 100%
3 | C[C@@H](NC(=O)[C@@H](N)Cc1ccc(O)cc1)C(=O)NCC(=O)N[C@@H](Cc1ccccc1)C(N)=O |  |  |  | > 10000 | > 10000 | 191 | 173 | 157 | 0.8 |  |  |  |  |  |  |  |  | Activity [10]: Active; Activity [11]: 40 g; Activity [14]: 43 g; EC50 [16]: 154 nM
4 | CCCCCn1cc(C(=O)c2cccc3ccccc23)c2ccccc21 | 41 | 42 | Active | 3.4 | 2.9 | 69 | > 10000 | 163 | > 10000 | > 10000 |  |  |  |  |  |  |  | Kdiss [17]: 0.00175 s⁻¹; Kd(app) [18]: 6.5 nM; Activity [19]: 60%; Activity [20]: 65%; Emax [21]: 1120 fmol/mg; K [22]: 0.124 min⁻¹; Kd [23]: 3.4 nM; Emax [24]: 167%; EC50 [25]: 36 nM
5 | C[C@@H](NC(=O)[C@@H](N)Cc1ccc(O)cc1)C(=O)NCC(=O)N[C@@H](Cc1ccccc1)C(=O)NCC(=O)NCCCCCn1cc(C(=O)c2cccc3ccccc23)c2ccccc21 | 39 | 35 | Active | 251 | 317 | 114 | 63 | 160 |  | 134 | 100 | 125 | 148 | Active | 671 | 378 | 161 | 
6 | COc1ccc2c3c1O[C@H]1/C(=N\OCC(=O)NCCCCCCNC(=O)CCCCCn4cc(C(=O)c5cccc6ccccc56)c5ccccc54)CC[C@@]4(O)[C@@H](C2)N(C)CC[C@]314 | 42 | 47 | Active | 34 | 12 | 215 | 172 | 147 | 18 | 263 | 100 | 139 | 122 | Active | 340 | 452 | 146 | EC50 [34]: 397 nM; Emax [35]: 112%
